In ChEMBL document CHEMBL1124397, “A novel class of "GABAergic" agents: 1-aryl-3-(aminoalkylidene)oxindoles” (J Med Chem, 1989):

Legend:
[1] = target: GABA-A receptor; anion channel (Rattus norvegicus) (UniProt O09028+P15431+P18506+P18508+P19969+P20236+P23574+P23576+P28471+P28473+P30191+P62813+P63079+P63138+Q91ZM7+Q9ES14); test: Antagonism of mercaptopropionic acid (MPA) induced convulsions in mouse; format: functional, organism-based
Mus musculus [2] = test: Activity to antagonise cyclic GMP after administration of isoniazid in mouse brain; value ranges from 3.2-10; format: functional
[3] = Ability to displace [3H]flunitrazepam ([3H]-FNP) binding to mouse brain after intraperitoneal administration at a dose 320 umol/kg; format: functional, organism-based; conditions: at 320 µmol/kg
Outline: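 Mice in groups of five got test agent or vehicle ip 1 h before iv [3H]FNP at 200 μCi/kg, then were killed 20 min later by cervical dislocation. Brains were frozen and homogenized in 40 volumes of ice-cold 50 mM Tris-HCl pH 7.7. Triplicate samples were filtered on glass fiber, washed with cold buffer and counted. Bound label is expressed as % of vehicle-treated mice.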

Mus musculus [4] = test: Activity tested to antagonise cyclic GMP after administration of isoniazid in mouse brain; format: functional
Mus musculus [5] = test: Compound was tested for enhancement of [3H]Flunitrazepam ([3H]FNP) binding to mouse brain after intraperitoneal administration at a dose 32uM/kg, expressed as percent of control; format: functional
Outline: (§1)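 Mice in groups of five received test compound or vehicle ip 1 h before 200 μCi/kg [3H]FNP iv and were killed 20 min later. Brains were homogenized in 40 volumes of ice-cold 50 mM Tris-HCl pH 7.7. Triplicate 1.0-mL samples were filtered on glass fiber, washed with cold buffer and counted. Bound FNP is given as % of vehicle-treated mice.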

[6] = Toxicity measured in mouse by subcutaneous administration; format: organism-based; conditions: in vivo, sc
Outline: (§2)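 Mouse LD50 in mg/kg after sc or ip dosing, by the route named in each line.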

Mus musculus [7] = test: Compound was tested for enhancement of [3H]Flunitrazepam ([3H]FNP) binding to mouse brain after intraperitoneal administration at a dose 10uM/kg, expressed as percent of control; format: functional; outline: as §1
Mus musculus [8] = test: Activity to antagonise mercaptopropionic acid (MPA) induced convulsions in mouse after subcutaneous administration; format: functional; conditions: sc
Outline: (§3)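 Male Swiss CD mice (17–21 g), fasted 18 h, in groups of five. […] One hour later MPA 32 mg/kg ip. Protection meant no convulsions during 10 min of observation.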

[9] = Toxicity was measured in mouse by intraperitoneal administration; value ranges from 32-100; conditions: in vivo, ip; outline: as §2
P23576 = test: Administered at a dose 320 umol/kg intraperitoneally before [3H]Flunitrazepam ([3H]-FNP) in mouse brain expressed as percent of control; format: functional, tissue-based; outline: as §1
Mus musculus [10] = test: Compound was tested for enhancement of [3H]flunitrazepam ([3H]-FNP) binding to mouse brain after intraperitoneal administration at a dose 3.2uM/kg, expressed as percent of control; format: functional; outline: as §1
Mus musculus [11] = test: Ability to displace [3H]Flunitrazepam ([3H]-FNP) binding to mouse brain after intraperitoneal administration at a dose […]; format: functional
Mus musculus [12] = test: Activity to antagonise cyclic GMP after administration of isoniazid in mouse brain; value ranges from 1-3.2; format: functional
[13] = Toxicity was measured in mouse by intraperitoneal administration; value ranges from 3.2-10; conditions: in vivo, ip; outline: as §2
Mus musculus [14] = test: Compound was tested for enhancement of [3H]flunitrazepam ([3H]-FNP) binding to mouse brain after intraperitoneal administration at a dose of 100uM/kg, expressed as percent of control; format: functional; outline: as §1
Mus musculus [15] = test: Activity to antagonise cyclic GMP after administration of isoniazid in mouse brain; value ranges from 0.3-1; format: functional
Mus musculus [16] = test: Activity to antagonise mercaptopropionic acid (MPA) induced convulsions in mouse after subcutaneous administration; value ranges from 3.2-5.6; format: functional; conditions: sc; outline: as §3
Mus musculus [17] = test: Compound was tested for enhancement of [3H]Flunitrazepam ([3H]-FNP) binding to mouse brain after intraperitoneal administration at a dose of 3.2uM/kg, expressed as percent of control; format: functional; outline: as §1
[18] = (§4) Toxicity was measured in mouse by intraperitoneal administration; conditions: in vivo, ip; outline: as §2
Mus musculus [19] = test: Compound was tested for enhancement of [3H]Flunitrazepam ([3H]FNP) binding to mouse brain after intraperitoneal administration at a dose of 32uM/kg, expressed as percent of control; format: functional; outline: as §1
Mus musculus [20] = test: Ability to displace [3H]Flunitrazepam ([3H]FNP) binding to mouse brain after intraperitoneal administration at a dose 32uMl/kg, expressed as percent of control; format: functional; outline: as §1
Mus musculus [21] = test: Activity to antagonise mercaptopropionic acid (MPA) induced convulsions in mouse after intraperitoneal administration; format: functional; conditions: ip
Mus musculus [22] = test: Activity to antagonise mercaptopropionic acid (MPA) induced convulsions in mouse after subcutaneous administration; the value ranges from 32-100; format: functional; conditions: sc; outline: as §3
Mus musculus [23] = test: Compound was tested for enhancement of [3H]Flunitrazepam ([3H]FNP) binding to mouse brain after intraperitoneal administration at a dose of 1000uM/kg, expressed as percent of control; format: functional
Outline: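 Groups of five mice got the test compound or vehicle ip at the stated dose, 1 h (60 min) before iv [3H]FNP at 200 μCi/kg. Mice were killed by cervical dislocation 20 min after [3H]FNP. Brains were frozen, weighed and homogenized in 40 volumes ice-cold 50 mM Tris-HCl pH 7.7. Triplicate 1.0-mL samples were filtered on glass fiber and washed with cold buffer. Bound radioactivity was counted and expressed as % of vehicle-treated mice.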

Mus musculus [24] = test: Compound was tested for enhancement of [3H]Flunitrazepam ([3H]FNP) binding to mouse brain after intraperitoneal administration at a dose of 10 uM/kg, expressed as percent of control; format: functional; outline: as §1
Mus musculus [25] = test: as §4; format: organism-based; conditions: in vivo, ip
Outline: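 Mice were dosed intraperitoneally and observed for 7 days after drug administration to estimate the LD50.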

Mus musculus [26] = test: Activity to antagonise cyclic GMP after administration of isoniazid in mouse brain; value ranges from 0.1-0.3; format: functional

Sequence of P23576 (P23576 whole entry): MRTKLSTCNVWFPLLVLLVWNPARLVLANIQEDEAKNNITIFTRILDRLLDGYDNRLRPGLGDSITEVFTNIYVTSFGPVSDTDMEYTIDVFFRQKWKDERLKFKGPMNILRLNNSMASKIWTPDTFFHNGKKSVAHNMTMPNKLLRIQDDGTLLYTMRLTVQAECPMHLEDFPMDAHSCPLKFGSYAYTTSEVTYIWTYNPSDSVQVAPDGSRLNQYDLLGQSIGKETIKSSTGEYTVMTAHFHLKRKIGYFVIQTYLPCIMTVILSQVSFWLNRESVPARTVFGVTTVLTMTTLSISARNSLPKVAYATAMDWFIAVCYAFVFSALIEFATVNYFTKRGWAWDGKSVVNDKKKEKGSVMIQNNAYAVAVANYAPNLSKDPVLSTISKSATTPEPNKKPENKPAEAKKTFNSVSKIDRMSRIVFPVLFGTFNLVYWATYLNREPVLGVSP

## CN(C)/C=C1\C(=O)N(c2ccccc2Cl)c2ccccc21
[1]
  ED50: > 100 mg/kg
Mus musculus [2]
  ED50: 3.2 mg/kg

## COc1cccc(N2C(=O)/C(=C\N(C)C)c3ccccc32)c1
[1]
  ED50: 27.9 mg/kg
[3]
  [3H]flunitrazepam binding: 217%
Mus musculus [4]
  ED50: < 10 mg/kg

## COc1ccc(N2C(=O)/C(=C\N(C)C)c3ccccc32)cc1OC
[1]
  ED50: > 100 mg/kg
[3]
  [3H]flunitrazepam binding: 138%
Mus musculus [4]
  ED50: < 10 mg/kg

## COc1ccc(N2C(=O)/C(=C3/CCCN3C)c3ccccc32)cc1Cl
Mus musculus [5]
  Control: 159%
[6]
  LD50: ≥ 320 mg/kg
Mus musculus [7]
  Control: 128%
Mus musculus [8]
  ED50: 3.6 mg/kg
[9]
  LD50: 32 mg/kg
P23576
  Control: 220%
Mus musculus [10]
  Control: 115%

## CN1C(=O)CN=C(c2ccccc2)c2cc(Cl)ccc21 [DIAZEPAM]
[1]
  ED50: 0.7 mg/kg
Mus musculus [4]
  ED50: < 0.9 mg/kg
Mus musculus [11]
  Control: 66%

## CN(C)/C=C1\C(=O)N(c2cccc(Cl)c2)c2ccccc21
[1]
  ED50: 26.1 mg/kg
Mus musculus [12]
  ED50: 1 mg/kg

## NCc1cc(O)no1 [MUSCIMOL]
[6]
  LD50: 4.2 mg/kg
[13]
  LD50: 3.2 mg/kg
Mus musculus [4]
  ED50: 1.5 mg/kg
Mus musculus [8]
  ED50: 0.7 mg/kg

## COc1ccc(N2C(=O)/C(=C3/CCCN3C)c3ccccc32)cc1
Mus musculus [14]
  Control: 192%
Mus musculus [15]
  ED50: 1 mg/kg
Mus musculus [16]
  ED50: 5.6 mg/kg
[6]
  LD50: > 1000 mg/kg
Mus musculus [17]
  Control: 105%
[18]
  LD50: > 320 mg/kg
Mus musculus [19]
  Control: 125%
Mus musculus [20]
  Control: 103%
Mus musculus [21]
  ED50: ~3.2 mg/kg
P23576
  Control: 211%

## COc1cccc(N2C(=O)/C(=C3/CCCN3C)c3ccccc32)c1
Mus musculus [22]
  ED50: 100 mg/kg
P23576
  Control: 214%

## NC(=O)CCC/N=C(\c1ccc(Cl)cc1)c1cc(F)ccc1O [PROGABIDE]
[1]
  ED50: > 100 mg/kg
[6]
  LD50: > 1000 mg/kg
[18]
  LD50: ~1000 mg/kg
Mus musculus [4]
  ED50: < 32 mg/kg

## CCCC(CCC)C(=O)[O-].[Na+] [VALPROATE SODIUM]
[1]
  ED50: 212 mg/kg
[6]
  LD50: > 1000 mg/kg
[18]
  LD50: > 1000 mg/kg
Mus musculus [23]
  Control: 128%

## CN1CCC/C1=C1/C(=O)N(c2cccc(Cl)c2)c2ccccc21
[1]
  ED50: > 100 mg/kg
Mus musculus [14]
  Control: 132%
Mus musculus [24]
  Control: 105%
[6]
  LD50: > 1000 mg/kg
[18]
  LD50: > 320 mg/kg
Mus musculus [19]
  Control: 105%
Mus musculus [21]
  ED50: ~3.2 mg/kg
P23576
  Control: 192%

## O=C1/C(=C\n2ccnc2)c2ccccc2N1c1cccc(Cl)c1
[1]
  ED50: > 100 mg/kg
P23576
  Control: 139%

## O=C1/C(=C2/CCCN2c2ccccc2)c2ccccc2N1c1cccc(Cl)c1
[1]
  ED50: > 100 mg/kg
P23576
  Control: 125%

## CN(C)/C=C1\C(=O)N(c2cc(Cl)ccc2Cl)c2ccccc21
[1]
  ED50: > 100 mg/kg
[3]
  [3H]flunitrazepam binding: 147%
Mus musculus [4]
  ED50: ~10 mg/kg

## COc1ccc(N2C(=O)/C(=C3/CCCN3C)c3ccccc32)cc1F
[1]
  ED50: 5.6 mg/kg
P23576
  Control: 225%

## CN(/C=C1\C(=O)N(c2cccc(Cl)c2)c2ccccc21)Cc1ccccc1
[1]
  ED50: > 100 mg/kg
P23576
  Control: 135%

## O=C1/C(=C2/CCCN2Cc2ccccc2)c2ccccc2N1c1cccc(Cl)c1
[1]
  ED50: > 100 mg/kg
P23576
  Control: 149%

## CCCCNc1c(C(=O)OCC)c(C)nc2c1cnn2CC [TRACAZOLATE]
Mus musculus [25]
  ED50: > 1000 mg/kg
Mus musculus [4]
  ED50: ~3 mg/kg
Mus musculus [8]
  ED50: > 100 mg/kg

## CN(C)/C=C1\C(=O)N(c2ccc(Cl)c(Cl)c2)c2ccccc21
[1]
  ED50: > 100 mg/kg
[3]
  [3H]flunitrazepam binding: 144%
Mus musculus [26]
  ED50: 0.1 mg/kg

## C/C(=C1/C(=O)N(c2cccc(Cl)c2)c2ccccc21)N(C)C
[1]
  ED50: 13.3 mg/kg
Mus musculus [4]
  ED50: 1 mg/kg

## CN1CCC/C1=C1/C(=O)N(c2ccccc2)c2ccccc21
[1]
  ED50: > 100 mg/kg
P23576
  Control: 143%

## CN1CCC/C1=C1/C(=O)N(c2cccc(C#N)c2)c2ccccc21
[1]
  ED50: > 100 mg/kg
P23576
  Control: 121%

## CN1CCC/C1=C1/C(=O)N(c2cccc(Cl)c2)c2cc(Cl)ccc21
[1]
  ED50: > 100 mg/kg
P23576
  Control: 189%
